Measurements collected from several papers.
Protocols differ between the studies behind these lines.
HTR1E: 5-hydroxytryptamine receptor 1E (HTR1E, Homo sapiens, UniProt P28566)
BACE1: Beta-secretase 1 (BACE1, Homo sapiens, UniProt P56817)

CC(N)Cc1c[nH]c2ccc(OCc3cccs3)cc12 (stereo not drawn)  EC50 (HTR1E; G protein activation, agonist, BRET): 3.99 µM
COc1cccc(C=NNC(=O)c2cc(-c3cn(C)c4ccccc34)on2)c1OC  IC50 (BACE1; enzyme activity, inhibitor, FRET): 8.28 µM
CC[C@H](C)[C@H](NC(=O)[C@H](CO)NC(=O)CNC(=O)[C@@H](NC(=O)[C@@H](NC(=O)[C@@H](NC(=O)CN)[C@@H](C)O)C(C)C)[C@@H](C)O)C(=O)N[C@@H](CC(C)C)C(=O)N[C@H](C(=O)N1CCC[C@H]1C(=O)N[C@H](C(=O)N[C@@H](CC(=O)O)C(=O)N[C@@H](Cc1ccc(O)cc1)C(=O)NCC(=O)N[C@H]1CSSC[C@@H](C(=O)N[C@@H](CO)C(=O)N[C@H](C(=O)N[C@@H](C)C(=O)N[C@@H](CCSC)C(=O)N[C@@H](Cc2ccc(O)cc2)C(=O)NCC(=O)NCC(=O)N[C@H](C(=O)N[C@H](C(=O)N[C@@H](CC(=O)O)C(=O)N2CCC[C@H]2C(=O)N[C@H](C(=O)N[C@@H](CCCNC(=N)N)C(=O)N[C@@H](Cc2ccccc2)C(=O)N2CCC[C@H]2C(=O)N[C@@H](CC(N)=O)C(=O)N[C@@H](C)C(=O)N[C@@H](Cc2c[nH]c3ccccc23)C(=O)N[C@@H](CCCNC(=N)N)C(=O)N[C@@H](CCC(=O)O)C(=O)N[C@@H](CC(C)C)C(=O)O)[C@@H](C)CC)[C@@H](C)CC)C(C)C)C(C)C)NC(=O)[C@H](CC(C)C)NC(=O)[C@H](Cc2ccccc2)NC(=O)[C@@H]2CCCN2C(=O)[C@H](CC(N)=O)NC(=O)[C@H](Cc2ccccc2)NC1=O)[C@@H](C)CC)[C@@H](C)O  IC50 (Neutrophil elastase (ELANE, Homo sapiens, UniProt P08246); enzyme activity, inhibitor): > 100 µM
Cn1cc(-c2cc(C(=O)NN=Cc3cccc([N+](=O)[O-])c3)no2)c2ccccc21  IC50 (BACE1; enzyme activity, inhibitor, FRET): > 100 µM
c1ccc(-c2nnc(CN3CCN(c4ccccc4)CC3)o2)cc1  IC50 (BACE1; enzyme activity, inhibitor, FRET): 4.79 µM
Cc1c2oc3c(C)ccc(C(=O)N[C@@H]4C(=O)N[C@H](C(C)C)C(=O)N5CCC[C@H]5C(=O)N(C)CC(=O)N(C)[C@@H](C(C)C)C(=O)O[C@@H]4C)c3nc-2c(C(=O)N[C@@H]2C(=O)N[C@H](C(C)C)C(=O)N3CCC[C@H]3C(=O)N(C)CC(=O)N(C)[C@@H](C(C)C)C(=O)O[C@@H]2C)c(N)c1=O  Kd (Palmitoyl-protein thioesterase 1 (Homo sapiens, UniProt P50897); binding, MST): 0.235 µM
CNC(=O)c1ccc(-c2cnn3ccc(C(=O)N(C)c4ccc(Cl)c(C(=O)O)c4)cc23)cc1  IC50 (Non-receptor tyrosine-protein kinase TYK2 (TYK2, Homo sapiens, UniProt P29597); enzyme activity, inhibitor): > 30 µM
CCN(CC)C(=O)N[C@H]1C[C@@H]2c3cccc4[nH]cc(c34)C[C@H]2N(C)C1  EC50 (HTR1E; G protein activation, agonist, BRET): 1.81 µM
COC(=O)c1cc(N(C)C(=O)c2ccn3ncc(-c4ccc(C(=O)O)cc4)c3c2)ccc1Cl  IC50 (Epidermal growth factor receptor (EGFR, Homo sapiens, UniProt P00533); enzyme activity, inhibitor): > 30 µM
C=CC(=O)N[C@H]1C=C(C)c2c(-c3cnc4ccccc4c3)c3c(N)ncnc3n2C1  IC50 (Epidermal growth factor receptor (EGFR, Homo sapiens, UniProt P00533, L858R/T790M); enzyme activity, inhibitor): 0.0011 µM
O=C(O)C(F)(F)C(F)(F)C(F)(F)C(F)(F)C(F)(F)C(F)(F)C(F)(F)F  IC50 (Aldo-keto reductase family 1 member C4 (AKR1C4, Homo sapiens, UniProt P17516); enzyme activity, inhibitor): ≥ 50 µM
CNC(=O)c1ccc(-c2cnn3ccc(C(=O)N(C)c4ccc(Cl)c(C(=O)OC)c4)cc23)cc1  IC50 (Wee1-like protein kinase (WEE1, Homo sapiens, UniProt P30291); enzyme activity, inhibitor): > 30 µM
